This note sets out measurements from ChEMBL document CHEMBL1795327, “Novel 4-phenylpiperidine-2,6-dione derivatives. Ligands for α₁-adrenoceptor subtypes” (Eur J Med Chem, 2011).

Calls of active or inactive are those of the source. No cut-off for these calls is given here.

Experiment [1] deals with T1, Alpha-1A adrenergic receptor (Homo sapiens, UniProt P35348).
T1 sequence (P35348 whole entry): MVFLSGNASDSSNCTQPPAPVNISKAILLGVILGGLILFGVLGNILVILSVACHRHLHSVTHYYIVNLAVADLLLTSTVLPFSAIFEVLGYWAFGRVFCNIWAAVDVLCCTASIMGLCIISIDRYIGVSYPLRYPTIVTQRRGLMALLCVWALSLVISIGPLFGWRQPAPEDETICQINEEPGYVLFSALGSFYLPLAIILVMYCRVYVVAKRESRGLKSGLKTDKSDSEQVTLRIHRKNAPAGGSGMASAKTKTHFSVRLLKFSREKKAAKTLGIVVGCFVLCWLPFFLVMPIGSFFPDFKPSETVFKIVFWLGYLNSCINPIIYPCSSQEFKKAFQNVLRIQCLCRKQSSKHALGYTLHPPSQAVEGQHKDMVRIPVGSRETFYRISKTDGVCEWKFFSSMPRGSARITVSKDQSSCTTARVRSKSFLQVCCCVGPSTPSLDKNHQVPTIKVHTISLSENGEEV
In words: Displacement of [125I]BE-2254 from human adrenergic alpha1A receptor expressed in HEK293 cells. The format is cell-based. The gist of the method: (§1)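 Membranes came from HEK293 cells stably expressing human α1A-, α1B- or α1D-AR, selected with geneticin. Cells were washed in PBS pH 7.6, homogenized, and spun at 30,000 × g for 10 min. The radioligand was [125I]BE 2254. Affinities are pKi, given as mean ± SE of three experiments run in duplicate.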
In general terms: Displacement assays read how much labelled ligand stays bound in the presence of the test substance.

Experiment [2] addresses T2, Alpha-1B adrenergic receptor (Homo sapiens, UniProt P35368).
T2 sequence (P35368 whole entry): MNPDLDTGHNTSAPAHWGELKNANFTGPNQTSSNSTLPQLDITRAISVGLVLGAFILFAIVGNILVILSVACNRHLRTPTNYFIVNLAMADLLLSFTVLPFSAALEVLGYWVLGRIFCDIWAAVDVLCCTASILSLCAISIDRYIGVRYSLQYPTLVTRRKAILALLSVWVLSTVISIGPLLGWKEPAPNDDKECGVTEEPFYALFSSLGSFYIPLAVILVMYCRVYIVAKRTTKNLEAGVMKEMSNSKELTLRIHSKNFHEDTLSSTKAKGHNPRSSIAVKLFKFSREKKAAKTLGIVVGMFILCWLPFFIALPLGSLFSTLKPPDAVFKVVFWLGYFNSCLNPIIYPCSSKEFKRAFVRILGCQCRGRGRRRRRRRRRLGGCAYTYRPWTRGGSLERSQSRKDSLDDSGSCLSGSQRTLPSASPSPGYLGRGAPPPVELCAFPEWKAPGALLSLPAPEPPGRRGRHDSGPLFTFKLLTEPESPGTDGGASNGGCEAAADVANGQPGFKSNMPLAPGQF
In words: Displacement of [125I]BE-2254 from human adrenergic Alpha-1B receptor expressed in HEK293 cells. The experiment is classed as cell-based. The method, boiled down: as §1

In experiment [3] the target is T3, Alpha-1D adrenergic receptor (Homo sapiens, UniProt P25100).
T3 sequence (P25100 whole entry): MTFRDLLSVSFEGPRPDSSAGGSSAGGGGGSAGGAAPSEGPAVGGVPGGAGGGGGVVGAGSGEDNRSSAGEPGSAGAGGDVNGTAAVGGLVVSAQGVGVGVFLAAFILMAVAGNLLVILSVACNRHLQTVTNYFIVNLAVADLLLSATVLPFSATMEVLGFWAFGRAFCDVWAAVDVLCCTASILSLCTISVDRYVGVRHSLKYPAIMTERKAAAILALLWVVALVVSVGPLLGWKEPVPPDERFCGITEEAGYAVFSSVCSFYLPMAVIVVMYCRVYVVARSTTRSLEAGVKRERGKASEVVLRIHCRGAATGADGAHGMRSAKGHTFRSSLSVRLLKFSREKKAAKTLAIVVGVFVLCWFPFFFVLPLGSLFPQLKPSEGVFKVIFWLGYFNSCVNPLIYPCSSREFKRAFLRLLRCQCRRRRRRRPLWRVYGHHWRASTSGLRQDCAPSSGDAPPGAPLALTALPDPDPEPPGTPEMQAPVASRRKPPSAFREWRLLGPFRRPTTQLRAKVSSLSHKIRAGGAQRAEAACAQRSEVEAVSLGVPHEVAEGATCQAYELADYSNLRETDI
In words: Displacement of [125I]BE-2254 from human adrenergic Alpha-1D receptor expressed in HEK293 cells. The experiment is classed as cell-based. The method, boiled down:
as §1

For experiment [4], the target named is T1, Alpha-1A adrenergic receptor. In words: Antagonist activity at human adrenergic alpha1A receptor expressed in HEK293 cells assessed as inhibition of norepinephrine-induced [3H]inositol phosphate hydrolysis by scintillation counting. The format is functional, cell-based. The method, boiled down:
(§2)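 HEK293 cells stably transfected with human α1A-, α1B- or α1D-AR cDNA were prelabelled with myo-[3H]inositol, then given Krebs Ringer bicarbonate buffer with LiCl. Cells were incubated 60 min with or without NE and graded compound concentrations. The reaction was stopped with 20 mM formic acid. [3H]InsPs were isolated by anion exchange and counted by scintillation. Values (±SE) came from concentration-response inhibition curves.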

The target of experiment [5] is T2, Alpha-1B adrenergic receptor. In words: Antagonist activity against human cloned adrenergic Alpha-1B receptor expressed in HEK293 cells assessed as inhibition of norepinephrine-induced [3H]inositol phosphate hydrolysis by scintillation counting. The experiment is classed as functional, cell-based. The method, boiled down: as §2
The target in experiment [6] is T3, Alpha-1D adrenergic receptor. In words: Antagonist activity against human cloned adrenergic Alpha-1D receptor expressed in HEK293 cells assessed as inhibition of norepinephrine-induced [3H]inositol phosphate hydrolysis by scintillation counting. The experiment is classed as functional, cell-based. The method, boiled down: as §2
For experiment [7], the target named is T4, Alpha-1A adrenergic receptor (Homo sapiens) (UniProt P35348).
T4 sequence (whole entry): T1 sequence (P35348 whole entry)
In words: Antagonist activity at human adrenergic alpha1A receptor expressed in HEK293 cells assessed as [3H]inositol phosphate formation at 10 uM by scintillation counting. The experiment is classed as functional, cell-based. The gist of the method: (§3)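 Stably transfected HEK293 cells expressing human α1A-, α1B- or α1D-AR were labelled with myo-[3H]inositol and moved to Krebs Ringer bicarbonate buffer containing LiCl. They were incubated 60 min with or without NE, in the presence or absence of test compound. After a formic acid stop and sonication, [3H]InsPs were separated by anion-exchange chromatography and counted by scintillation.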

Experiment [8] addresses T5, Alpha-1B adrenergic receptor (Homo sapiens) (UniProt P35368).
T5 sequence (whole entry): T2 sequence (P35368 whole entry)
In words: Antagonist activity at human adrenergic Alpha-1B receptor expressed in HEK293 cells assessed as [3H]inositol phosphate formation at 10 uM by scintillation counting. The experiment is classed as functional, cell-based. The method, boiled down:
as §3

For experiment [9], the target named is T6, Alpha-1D adrenergic receptor (Homo sapiens) (UniProt P25100).
T6 sequence (whole entry): T3 sequence (P25100 whole entry)
In words: Antagonist activity at human adrenergic Alpha-1D receptor expressed in HEK293 cells assessed as [3H]inositol phosphate formation at 10 uM by scintillation counting. The format is functional, cell-based. The method, boiled down: as §3

Experiment [10] concerns the target T2, Alpha-1B adrenergic receptor. In words: Binding affinity to adrenergic Alpha-1B receptor. The gist of the method:
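Human α1B-adrenoceptor stably expressed in HEK293 cells, transfected with a pRSVICAT vector and selected with geneticin. Membranes were prepared by scraping cells, homogenizing them and centrifuging at 30,000 × g for 10 min. Values are pKi, mean ± SE of three experiments run in duplicate.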

One may read the Ki as the equilibrium dissociation constant of an inhibitor or competing ligand from its target. As to `O=C1CC(c2ccccc2)CC(=O)N1CCCCN1CCN(c2ccccc2Cl)CC1`, the figures for the Ki in experiment [1], in experiment [2] and in [3] were 15.8 nM, 30.2 nM and 33.9 nM, respectively.

With `COc1ccccc1N1CCN(CCN2C(=O)CC3(CCc4ccccc43)CC2=O)CC1`, the values for the inhibition constant (Ki) in experiment [1], in [2] and in experiment [3] were 3390 nM, 5010 nM and 912 nM, respectively.

In the case of `COc1ccccc1N1CCN(CCCN2C(=O)CC3(CCc4ccccc43)CC2=O)CC1`, the inhibition constant Ki is 63.1 nM in experiment [1], 234 nM in experiment [2] and 75.9 nM in experiment [3].

As to `O=C1CC(c2ccc(Cl)cc2)CC(=O)N1CCN1CCN(c2ccccc2Cl)CC1`, the Ki in experiment [1] is 6920 nM; in experiment [2] it was 10000 nM; in [3] it was 1510 nM.

Turning to `COc1ccc(Cl)cc1N1CCN(CCCCN2C(=O)CC(c3ccccc3)CC2=O)CC1`, the Ki was 36.3 nM in [1], 107 nM in experiment [2] and 38.9 nM in experiment [3].

In the case of `COc1ccccc1N1CCN(CCCCN2C(=O)CC(C)(c3ccccc3)CC2=O)CC1`, the Ki in [1] is 22.4 nM; in experiment [2] it was 56.2 nM; in [3], 14.5 nM; in [4] it was 31.6 nM; in experiment [5], 7.94 nM; in [6] it was 0.501 nM. Besides, the result in experiment [7], in [8] and in experiment [9] was inactive.

`COc1ccc(Cl)cc1N1CCN(CCCCN2C(=O)CC(C)(c3ccccc3)CC2=O)CC1`: the Ki in experiment [1] is 95.5 nM; in [2], 151 nM; in experiment [3] it was 77.6 nM.

As for `COc1ccccc1N1CCN(CCN2C(=O)CC(c3ccccc3)CC2=O)CC1`, the Ki was 3470 nM in experiment [1], 7410 nM in experiment [2] and 1320 nM in [3].

Broadly, the pKi is −log10 of the Ki, conventionally taken in molar units. The low end stands for a large Ki, the high end for a small Ki. For the compound `CC(C)(C)c1ccc(N2CCN(CCn3c(=O)[nH]c4c([nH]c5ccccc54)c3=O)CC2)cc1`, in experiment [3] (hek293), the pKi was 7.7.

On to `COc1ccccc1N1CCN(CCN2C(=O)CC3(CCCC3)CC2=O)CC1`, for which the affinity in [10] corresponds to a Ki of 50.1 nM.

On to `COc1ccccc1N1CCN(CCCN2C(=O)CC(c3ccc([N+](=O)[O-])cc3)CC2=O)CC1`, for which the figures for the inhibitory constant (Ki) in [1], in [2] and in [3] were 14.1 nM, 129 nM and 67.6 nM, respectively.

Turning to `COc1ccccc1N1CCN(CCCN2C(=O)CC(c3ccc(Cl)cc3)CC2=O)CC1`, the values for the Ki in experiment [1], in experiment [2] and in [3] were 28.2 nM, 126 nM and 69.2 nM, respectively.

For the compound `COc1ccccc1N1CCN(CCCCN2C(=O)CC(c3ccc(Cl)cc3)CC2=O)CC1`, the Ki in [1] was 67.6 nM; in experiment [2], 245 nM; in [3], 72.4 nM.

`COc1ccccc1N1CCN(CCCCN2C(=O)CC(c3ccccc3)CC2=O)CC1`: the inhibition constant Ki is 1.82 nM in experiment [1]; 24 nM in experiment [2]; 15.8 nM in experiment [3]; 2.51 nM in experiment [4]; 3.98 nM in experiment [5]; 2 nM in [6]. Besides, the result in experiment [7], in [8] and in experiment [9] was inactive.

As to `COc1ccccc1N1CCN(CCCN2C(=O)CC(C)(c3ccccc3)CC2=O)CC1`, the inhibition constant (Ki) in experiment [1] was 10.2 nM; in experiment [2] it was 129 nM; in [3], 51.3 nM.

For `COc1ccccc1N1CCN(CCCCN2C(=O)CC3(CCc4ccccc43)CC2=O)CC1`, the Ki in experiment [1] was 9.77 nM; in experiment [2], 72.4 nM; in [3] it was 16.2 nM; in [4], 10 nM; in experiment [5], 20 nM; in [6] it was 5.01 nM. The outcome in [7], in experiment [8] and in experiment [9] was inactive.

For `COc1ccccc1N1CCN(CCCCCN2C(=O)CC(c3ccccc3)CC2=O)CC1`, the results for the Ki in [1], in [2] and in [3] were 21.9 nM, 97.7 nM and 30.9 nM, respectively.

In the case of `O=C1CC(c2ccc(Cl)cc2)CC(=O)N1CCCN1CCN(c2ccccc2Cl)CC1`, the inhibitory constant (Ki) in experiment [1] was 49 nM; in [2], 135 nM; in [3], 63.1 nM.

With `COc1ccc(Cl)cc1N1CCN(CCCN2C(=O)CC(c3ccccc3)CC2=O)CC1`, the Ki in [1] was 191 nM; in experiment [2], 331 nM; in [3] it was 389 nM.

Turning to `COc1ccccc1N1CCN(CCN2C(=O)CC(c3ccc(Cl)cc3)CC2=O)CC1`, the Ki was 1700 nM in [1], 112 nM in experiment [2] and 692 nM in [3].

Turning to `O=C1CC(c2ccccc2)CC(=O)N1CCN1CCN(c2ccccc2Cl)CC1`, the inhibition constant (Ki) was 3240 nM in experiment [1], 2240 nM in [2] and 631 nM in [3].

Take `COc1ccccc1N1CCN(CCCCN2C(=O)CC(c3ccc([N+](=O)[O-])cc3)CC2=O)CC1`: the Ki was 20.9 nM in experiment [1], 209 nM in [2] and 53.7 nM in experiment [3].

`COc1ccccc1N1CCN(CCCN2C(=O)CC(c3ccccc3)CC2=O)CC1`: the Ki was 46.8 nM in experiment [1], 112 nM in experiment [2] and 45.7 nM in experiment [3].

Regarding `COc1ccc(Cl)cc1N1CCN(CCCN2C(=O)CC(C)(c3ccccc3)CC2=O)CC1`, the Ki is 34.7 nM in experiment [1], 195 nM in experiment [2] and 97.7 nM in [3].

As for `COc1ccccc1N1CCN(CCn2c(=O)[nH]c3c([nH]c4ccccc43)c2=O)CC1`, the negative logarithm of the Ki (pKi) in experiment [1] (hek293) is given as 9.57.

`O=C1CC(c2ccccc2)CC(=O)N1CCCN1CCN(c2ccccc2Cl)CC1`: the figures for the Ki in [1], in [2] and in experiment [3] were 47.9 nM, 112 nM and 43.7 nM, respectively.
